In ChEMBL document CHEMBL1275531, “Genomewide expression profiling of cryptolepine-induced toxicity in Saccharomyces cerevisiae” (Antimicrob Agents Chemother, 2008):
Calls of active or inactive are those of the source. No cut-off for these calls is given here.

Assays:
Saccharomyces cerevisiae [1] = assay: Downregulation of ARN1 gene expression in Saccharomyces cerevisiae relative to untreated control; format: functional
Procedure, shortened: (§1)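 Δerg6 cells treated 15 h at 7.5 or 17 μM, with the eight microarray hybridizations pooled. A gene counted as changed when two-tailed Student t test on log-transformed ratios gave P below 0.01 for ratio equal to 1. Genes grouped by GO biological-process category.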

Saccharomyces cerevisiae [2] = assay: Downregulation of ARN2 gene expression in Saccharomyces cerevisiae relative to untreated control; format: functional; procedure, shortened: as §1
Saccharomyces cerevisiae [3] = assay: Downregulation of SIT1 gene expression in Saccharomyces cerevisiae relative to untreated control; format: functional; procedure, shortened: as §1
Saccharomyces cerevisiae [4] = assay: Downregulation of FIT1 gene expression in Saccharomyces cerevisiae relative to untreated control; format: functional; procedure, shortened: as §1
Saccharomyces cerevisiae [5] = assay: Downregulation of FIT2 gene expression in Saccharomyces cerevisiae relative to untreated control; format: functional; procedure, shortened: as §1
Saccharomyces cerevisiae [6] = assay: Downregulation of FIT3 gene expression in Saccharomyces cerevisiae relative to untreated control; format: functional; procedure, shortened: as §1
Saccharomyces cerevisiae [7] = assay: Downregulation of FRE1 gene expression in Saccharomyces cerevisiae relative to untreated control; format: functional; procedure, shortened: as §1
Saccharomyces cerevisiae [8] = assay: Upregulation of FRE2 gene expression in Saccharomyces cerevisiae relative to untreated control; format: functional; procedure, shortened: as §1
Saccharomyces cerevisiae [9] = assay: Downregulation of FRE5 gene expression in Saccharomyces cerevisiae relative to untreated control; format: functional; procedure, shortened: as §1
Saccharomyces cerevisiae [10] = assay: Downregulation of FRE6 gene expression in Saccharomyces cerevisiae relative to untreated control; format: functional; procedure, shortened: as §1
Saccharomyces cerevisiae [11] = assay: Downregulation of FET3 gene expression in Saccharomyces cerevisiae relative to untreated control; format: functional; procedure, shortened: as §1
Saccharomyces cerevisiae [12] = assay: Upregulation of FET5 gene expression in Saccharomyces cerevisiae relative to untreated control; format: functional; procedure, shortened: as §1
Saccharomyces cerevisiae [13] = assay: Downregulation of FTR1 gene expression in Saccharomyces cerevisiae relative to untreated control; format: functional; procedure, shortened: as §1
Saccharomyces cerevisiae [14] = assay: Downregulation of FTH1 gene expression in Saccharomyces cerevisiae relative to untreated control; format: functional; procedure, shortened: as §1
Saccharomyces cerevisiae [15] = assay: Downregulation of FET4 gene expression in Saccharomyces cerevisiae relative to untreated control; format: functional; procedure, shortened: as §1
Saccharomyces cerevisiae [16] = assay: Downregulation of SMF1 gene expression in Saccharomyces cerevisiae relative to untreated control; format: functional; procedure, shortened: as §1
Saccharomyces cerevisiae [17] = assay: Upregulation of SMF2 gene expression in Saccharomyces cerevisiae relative to untreated control; format: functional; procedure, shortened: as §1
Saccharomyces cerevisiae [18] = assay: Downregulation of SMF3 gene expression in Saccharomyces cerevisiae relative to untreated control; format: functional; procedure, shortened: as §1
Saccharomyces cerevisiae [19] = assay: Cytotoxicity against Saccharomyces cerevisiae JN394 harboring deltarad52 mutant gene after 4 hrs; format: functional, organism-based; conditions: JN394, 4 h
Procedure, shortened: (§2)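 Growth assay: strains precultured in YPD at 30°C for 15 h, shaking 250 rpm in the dark, then standardized to OD600 0.05 in the same medium. Grown in triplicate with a range of concentrations (methanol stock, diluted before use) under continuous 4 h treatment; growth read as OD600 and inhibitory concentrations taken from the plots.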

Saccharomyces cerevisiae [20] = assay: Cytotoxicity against Saccharomyces cerevisiae BY4741 harboring deltaerg6 mutant gene after 4 hrs; format: functional, organism-based; conditions: BY4741, 4 h; procedure, shortened: as §2
Saccharomyces cerevisiae [21] = assay: Cytotoxicity against Saccharomyces cerevisiae BY4741 harboring deltaerg6 mutant gene at <10 uM after 4 hrs; format: functional, organism-based; procedure, shortened: as §2
Saccharomyces cerevisiae [22] = assay: Cytotoxicity against Saccharomyces cerevisiae; format: functional; procedure, shortened: as §2
Saccharomyces cerevisiae [23] = assay: Downregulation of ARN2 gene expression in Saccharomyces cerevisiae at 7.5 uM after 15 hrs by microarray analysis relative to untreated control; format: functional
Procedure, shortened: (§3)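 BY4741Δerg6 cells exposed 15 h to 7.5 or 17 μM; total RNA, 15 μg, used for Cy3/Cy5-dUTP indirect labeling. Arrays prehybridized at 42°C for 45 min, then hybridized in 50% formamide, 5× SSC. Each dose done in duplicate, each RNA hybridized twice with dye swap; treated/untreated fluorescence ratios log-transformed.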

Saccharomyces cerevisiae [24] = assay: Downregulation of ARN2 gene expression in Saccharomyces cerevisiae at 7.5 uM after 15 hrs by qRT-PCR relative to untreated control; format: functional
Procedure, shortened: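 qRT-PCR used aliquots of the microarray RNA (treated and untreated Δerg6, 7.5 or 17 μM, 15 h) plus two additional biological replicates. Cycling was 95°C 10 min, then 40 cycles of 95°C 15 s and 60°C 1 min, with a dissociation curve. Genomic DNA 10-fold dilution standard curves; no-template and no-enzyme controls in triplicate; relative expression by ΔΔCT.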

Saccharomyces cerevisiae [25] = assay: Downregulation of FIT3 gene expression in Saccharomyces cerevisiae at 7.5 uM after 15 hrs by microarray analysis relative to untreated control; format: functional; procedure, shortened: as §3

Compound: C[n+]1c2ccccc2cc2[n-]c3ccccc3c21.Cl [CRYPTOLEPINE HYDROCHLORIDE]
- fold change (FC) (Saccharomyces cerevisiae [1]): 1.07
- fold change (FC) (Saccharomyces cerevisiae [2]): 3.01
- fold change (FC) (Saccharomyces cerevisiae [3]): 1.57
- fold change (FC) (Saccharomyces cerevisiae [4]): 2.13
- fold change (FC) (Saccharomyces cerevisiae [5]): 1.94
- fold change (FC) (Saccharomyces cerevisiae [6]): 3.46
- fold change (FC) (Saccharomyces cerevisiae [7]): 0.78
- fold change (FC) (Saccharomyces cerevisiae [8]): 0.13
- fold change (FC) (Saccharomyces cerevisiae [9]): 1.01
- fold change (FC) (Saccharomyces cerevisiae [10]): 0.08
- fold change (FC) (Saccharomyces cerevisiae [11]): 1.11
- fold change (FC) (Saccharomyces cerevisiae [12]): 0.8
- fold change (FC) (Saccharomyces cerevisiae [13]): 0.49
- fold change (FC) (Saccharomyces cerevisiae [14]): 0.53
- fold change (FC) (Saccharomyces cerevisiae [15]): 1.79
- fold change (FC) (Saccharomyces cerevisiae [16]): 0.35
- fold change (FC) (Saccharomyces cerevisiae [17]): 0.09
- fold change (FC) (Saccharomyces cerevisiae [18]): 1.24
- IC50 (Saccharomyces cerevisiae [19]): 20.3 µM
- IC50 (Saccharomyces cerevisiae [20]): 25 µM
- Activity (Saccharomyces cerevisiae [21]): Active
- IC20 (Saccharomyces cerevisiae [22]): 7.5 µM
- IC40 (Saccharomyces cerevisiae [22]): 17 µM
- fold change (FC) (Saccharomyces cerevisiae [23]): 2.18
- fold change (FC) (Saccharomyces cerevisiae [24]): 4.06
- fold change (FC) (Saccharomyces cerevisiae [25]): 3.3
